How the values were obtained:
[1] = biological target: Insulin-like growth factor 1 receptor (Homo sapiens) (UniProt P08069); assay: Residual activity at human IGF1R at 10 uM in presence of 10 uM ATP relative to control
Procedure, shortened: (§1)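 Panel of Ser/Thr and Tyr protein kinases, each tested with 10 µM compound in the presence of 10 µM ATP; activity expressed relative to control.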

[2] = biological target: Ribosomal protein S6 kinase alpha-2 (Homo sapiens) (UniProt Q15349); assay: Residual activity at human Rsk2 at 10 uM in presence of 10 uM ATP relative to control
Procedure, shortened: (§2)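 Single-concentration counter-screen across a panel of 80 Ser/Thr and Tyr protein kinases. Compound was tested at 10 µM with ATP at 10 µM. Activity remaining in each kinase is expressed relative to control.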

[3] = biological target: Tyrosine-protein kinase Yes (Homo sapiens) (UniProt P07947); assay: Inhibition of human Yes at 10 uM in presence of 10 uM ATP relative to control; set-up: scale not given: the % may be the effect or the level left; procedure, shortened: as §1
[4] = Cmax in rat at 10 mg/kg, iv; type: ADME, organism-based; set-up: dose 10 mg/kg, route intravenous; settings: in vivo
Procedure, shortened: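 Rats given a single 10 mg/kg dose, intravenously or orally. The compound was given as its potassium salt, prepared with KOH in THF/water, for the in vivo work.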

THP-1 = assay: Inhibition of MCP1-induced chemotaxis of THP1 cells; type: functional, cell-based; settings: Homo sapiens
[5] = biological target: MAP kinase-activated protein kinase 5 (Homo sapiens) (UniProt Q8IW41); assay: Residual activity at human PRAK at 10 uM in presence of 10 uM ATP relative to control; procedure, shortened: as §2
[6] = biological target: Cytoplasmic tyrosine-protein kinase BMX (Homo sapiens) (UniProt P51813); assay: Residual activity at human Bmx at 10 uM in presence of 10 uM ATP relative to control; procedure, shortened: as §1
[7] = biological target: Mitogen-activated protein kinase 13 (Homo sapiens) (UniProt O15264); assay: Residual activity at human SAPK4 at 10 uM in presence of 10 uM ATP relative to control; procedure, shortened: as §2
Mitogen-activated protein kinase 13 (Homo sapiens), sequence (O15264 whole entry): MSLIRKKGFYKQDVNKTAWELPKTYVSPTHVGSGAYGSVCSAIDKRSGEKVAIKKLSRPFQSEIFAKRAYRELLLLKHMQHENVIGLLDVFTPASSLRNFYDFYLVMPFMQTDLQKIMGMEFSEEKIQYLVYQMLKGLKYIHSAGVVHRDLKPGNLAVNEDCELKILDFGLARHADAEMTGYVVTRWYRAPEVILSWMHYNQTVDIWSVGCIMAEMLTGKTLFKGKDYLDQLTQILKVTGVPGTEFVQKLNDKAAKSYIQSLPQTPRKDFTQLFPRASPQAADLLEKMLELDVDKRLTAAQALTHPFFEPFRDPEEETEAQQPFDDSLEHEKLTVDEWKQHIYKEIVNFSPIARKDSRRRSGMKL

[8] = biological target: RAC-alpha serine/threonine-protein kinase (Homo sapiens) (UniProt P31749); assay: Residual activity at human PKBalpha at 10 uM in presence of 10 uM ATP relative to control; procedure, shortened: as §2
RAC-alpha serine/threonine-protein kinase (Homo sapiens), sequence (P31749 whole entry): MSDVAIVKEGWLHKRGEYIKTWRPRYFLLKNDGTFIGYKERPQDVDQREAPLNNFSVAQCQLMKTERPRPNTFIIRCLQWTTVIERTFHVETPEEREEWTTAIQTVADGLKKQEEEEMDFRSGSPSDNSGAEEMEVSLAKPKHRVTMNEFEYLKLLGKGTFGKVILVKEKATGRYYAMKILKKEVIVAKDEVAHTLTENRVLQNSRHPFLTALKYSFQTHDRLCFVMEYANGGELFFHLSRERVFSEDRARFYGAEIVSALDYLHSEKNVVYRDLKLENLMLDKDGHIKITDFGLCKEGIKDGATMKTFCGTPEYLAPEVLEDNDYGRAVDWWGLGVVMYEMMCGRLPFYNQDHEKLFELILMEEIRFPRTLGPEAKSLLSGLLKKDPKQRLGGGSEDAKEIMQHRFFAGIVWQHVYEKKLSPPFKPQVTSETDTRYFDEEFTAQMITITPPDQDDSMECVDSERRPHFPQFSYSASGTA

[9] = biological target: RAF proto-oncogene serine/threonine-protein kinase (Homo sapiens) (UniProt P04049); assay: Residual activity at human c-RAF at 10 uM in presence of 10 uM ATP relative to control; procedure, shortened: as §2
[10] = biological target: Ca2+/calmodulin-dependent protein kinase II (CaM kinase II) (Rattus norvegicus) (UniProt P11275+P08413+P15791+P11730); assay: Residual activity at rat CaMK2 at 10 uM in presence of 10 uM ATP relative to control; type: protein assay
[11] = biological target: Serine/threonine-protein kinase PAK 2 (Homo sapiens) (UniProt Q13177); assay: Residual activity at human PAK2 at 10 uM in presence of 10 uM ATP relative to control; procedure, shortened: as §2
Serine/threonine-protein kinase PAK 2 (Homo sapiens), sequence (Q13177 whole entry): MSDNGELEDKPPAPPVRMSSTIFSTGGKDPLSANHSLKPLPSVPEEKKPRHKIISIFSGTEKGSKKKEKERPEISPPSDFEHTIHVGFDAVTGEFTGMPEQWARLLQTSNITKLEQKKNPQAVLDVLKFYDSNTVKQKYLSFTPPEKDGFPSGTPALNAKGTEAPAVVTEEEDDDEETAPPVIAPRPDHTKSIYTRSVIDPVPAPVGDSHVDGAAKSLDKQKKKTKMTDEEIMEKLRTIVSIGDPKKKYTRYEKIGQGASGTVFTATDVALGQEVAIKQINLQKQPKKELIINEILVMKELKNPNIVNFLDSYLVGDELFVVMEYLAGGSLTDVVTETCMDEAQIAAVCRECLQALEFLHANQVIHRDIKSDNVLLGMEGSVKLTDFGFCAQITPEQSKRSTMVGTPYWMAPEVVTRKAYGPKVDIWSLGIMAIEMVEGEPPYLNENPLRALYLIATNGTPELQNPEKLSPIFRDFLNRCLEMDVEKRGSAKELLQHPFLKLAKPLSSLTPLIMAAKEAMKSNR

[12] = biological target: Mitogen-activated protein kinase 12 (Homo sapiens) (UniProt P53778); assay: Residual activity at human SAPK3 at 10 uM in presence of 10 uM ATP relative to control; procedure, shortened: as §2
[13] = biological target: Cyclin-dependent kinase 2/cyclin E (Homo sapiens) (UniProt P24864+P24941+O96020); assay: Residual activity at human CDK2/CyclinE at 10 uM in presence of 10 uM ATP relative to control; type: protein-complex assay; procedure, shortened: as §1
[14] = biological target: CDK3/cyclin E (Homo sapiens) (UniProt P24864+O96020+Q00526); assay: Residual activity at human CDK3/CyclinE at 10 uM in presence of 10 uM ATP relative to control; type: protein-complex assay; procedure, shortened: as §1
[15] = biological target: Tyrosine-protein kinase SYK (Homo sapiens) (UniProt P43405); assay: Residual activity at human Syk at 10 uM in presence of 10 uM ATP relative to control; procedure, shortened: as §2
[16] = biological target: Tyrosine-protein kinase Fyn (Homo sapiens) (UniProt P06241); assay: Residual activity at human FYN at 10 uM in presence of 10 uM ATP relative to control; procedure, shortened: as §1
Tyrosine-protein kinase Fyn (Homo sapiens), sequence (P06241 2-537 limits assumed): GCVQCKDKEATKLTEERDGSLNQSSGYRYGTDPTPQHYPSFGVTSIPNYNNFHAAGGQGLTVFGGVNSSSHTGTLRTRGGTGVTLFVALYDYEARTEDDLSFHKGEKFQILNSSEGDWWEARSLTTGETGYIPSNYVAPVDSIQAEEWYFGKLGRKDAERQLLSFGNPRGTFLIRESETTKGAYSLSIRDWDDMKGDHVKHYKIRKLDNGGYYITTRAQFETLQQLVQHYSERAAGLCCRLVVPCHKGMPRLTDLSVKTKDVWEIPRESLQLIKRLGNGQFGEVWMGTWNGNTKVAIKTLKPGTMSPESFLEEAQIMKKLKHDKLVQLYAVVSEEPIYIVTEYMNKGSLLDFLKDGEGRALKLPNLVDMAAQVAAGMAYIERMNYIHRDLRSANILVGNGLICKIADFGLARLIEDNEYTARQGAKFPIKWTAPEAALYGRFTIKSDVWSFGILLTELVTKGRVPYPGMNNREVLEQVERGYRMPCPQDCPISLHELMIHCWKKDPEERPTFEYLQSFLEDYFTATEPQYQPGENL

[17] = biological target: Serine/threonine-protein kinase Sgk1 (Homo sapiens) (UniProt O00141); assay: Residual activity at human SGK at 10 uM in presence of 10 uM ATP relative to control; procedure, shortened: as §2
Serine/threonine-protein kinase Sgk1 (Homo sapiens), sequence (O00141 whole entry): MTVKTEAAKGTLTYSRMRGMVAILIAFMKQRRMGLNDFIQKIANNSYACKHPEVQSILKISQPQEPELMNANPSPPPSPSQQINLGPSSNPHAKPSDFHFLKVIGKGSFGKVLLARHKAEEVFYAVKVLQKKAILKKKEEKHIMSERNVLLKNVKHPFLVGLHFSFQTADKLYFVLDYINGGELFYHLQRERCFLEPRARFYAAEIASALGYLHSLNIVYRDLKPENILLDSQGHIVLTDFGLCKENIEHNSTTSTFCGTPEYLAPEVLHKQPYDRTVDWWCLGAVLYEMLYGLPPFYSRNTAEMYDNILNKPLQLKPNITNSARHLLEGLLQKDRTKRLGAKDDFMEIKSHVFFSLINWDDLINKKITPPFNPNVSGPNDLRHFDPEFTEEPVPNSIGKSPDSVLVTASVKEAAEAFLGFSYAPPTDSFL

[18] = biological target: Protein kinase C epsilon type (Homo sapiens) (UniProt Q02156); assay: Residual activity at human PKCepsilon at 10 uM in presence of 10 uM ATP relative to control; procedure, shortened: as §2
[19] = biological target: Tyrosine-protein kinase Lck (Homo sapiens) (UniProt P06239); assay: Residual activity at human Lck at 10 uM in presence of 10 uM ATP relative to control; procedure, shortened: as §2
[20] = biological target: Inhibitor of nuclear factor kappa-B kinase subunit beta (Homo sapiens) (UniProt O14920); assay: Residual activity at human IKK-beta at 10 uM in presence of 10 uM ATP relative to control; procedure, shortened: as §1
[21] = biological target: Protein kinase C iota type (Homo sapiens) (UniProt P41743); assay: Residual activity at human PKCiota at 10 uM in presence of 10 uM ATP relative to control; procedure, shortened: as §2
[22] = biological target: Phosphatidylinositol 4,5-bisphosphate 3-kinase catalytic subunit beta isoform (Homo sapiens, UniProt P42338); assay: Inhibition of human PI3Kbeta
Phosphatidylinositol 4,5-bisphosphate 3-kinase catalytic subunit beta isoform, sequence (P42338 whole entry, canonical isoform): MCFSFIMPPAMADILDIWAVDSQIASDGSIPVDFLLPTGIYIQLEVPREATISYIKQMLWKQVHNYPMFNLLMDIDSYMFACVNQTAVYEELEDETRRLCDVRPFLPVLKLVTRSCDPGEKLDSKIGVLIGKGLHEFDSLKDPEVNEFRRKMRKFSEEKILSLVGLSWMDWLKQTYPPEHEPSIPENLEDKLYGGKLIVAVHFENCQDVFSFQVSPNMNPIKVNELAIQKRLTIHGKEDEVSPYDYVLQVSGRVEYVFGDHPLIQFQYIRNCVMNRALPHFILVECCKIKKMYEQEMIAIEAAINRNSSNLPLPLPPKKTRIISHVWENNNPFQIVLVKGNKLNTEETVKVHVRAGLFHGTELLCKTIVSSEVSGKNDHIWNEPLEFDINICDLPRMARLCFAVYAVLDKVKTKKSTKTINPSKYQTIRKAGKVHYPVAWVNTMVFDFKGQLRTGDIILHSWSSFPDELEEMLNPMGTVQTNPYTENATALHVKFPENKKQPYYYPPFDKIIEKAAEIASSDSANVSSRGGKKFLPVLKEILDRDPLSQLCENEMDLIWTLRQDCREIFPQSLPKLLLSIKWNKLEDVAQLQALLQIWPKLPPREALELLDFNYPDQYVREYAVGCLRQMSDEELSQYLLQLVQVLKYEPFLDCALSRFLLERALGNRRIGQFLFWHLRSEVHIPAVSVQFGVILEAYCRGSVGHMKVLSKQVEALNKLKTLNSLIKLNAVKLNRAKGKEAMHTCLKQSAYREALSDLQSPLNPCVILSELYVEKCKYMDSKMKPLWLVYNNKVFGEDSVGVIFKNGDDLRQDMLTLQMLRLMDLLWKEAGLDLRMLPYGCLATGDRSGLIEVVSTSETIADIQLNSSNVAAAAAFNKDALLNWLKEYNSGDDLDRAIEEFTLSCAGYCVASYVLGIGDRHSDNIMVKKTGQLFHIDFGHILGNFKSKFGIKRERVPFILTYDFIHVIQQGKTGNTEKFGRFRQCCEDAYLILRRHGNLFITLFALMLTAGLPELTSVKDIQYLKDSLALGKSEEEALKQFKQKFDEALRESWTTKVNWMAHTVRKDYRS

[23] = biological target: Mitogen-activated protein kinase 14 (Homo sapiens) (UniProt Q16539); assay: Residual activity at human SAPK2a at 10 uM in presence of 10 uM ATP relative to control; procedure, shortened: as §2
[24] = biological target: Mitogen-activated protein kinase 9 (Homo sapiens) (UniProt P45984); assay: Residual activity at human JNK2-alpha-2 at 10 uM in presence of 10 uM ATP relative to control; procedure, shortened: as §2
[25] = biological target: Calcium/calmodulin-dependent protein kinase type IV (Homo sapiens) (UniProt Q16566); assay: Residual activity at human CaMK4 at 10 uM in presence of 10 uM ATP relative to control; procedure, shortened: as §1
[26] = biological target: Cyclin-dependent kinase 7/ cyclin H (Homo sapiens) (UniProt P51946+P50613); assay: Residual activity at human CDK7/CyclinH/MAT1 at 10 uM in presence of 10 uM ATP relative to control; type: protein-complex assay; procedure, shortened: as §1

Insulin-like growth factor 1 receptor (Homo sapiens), sequence (P08069 31-736 limits assumed): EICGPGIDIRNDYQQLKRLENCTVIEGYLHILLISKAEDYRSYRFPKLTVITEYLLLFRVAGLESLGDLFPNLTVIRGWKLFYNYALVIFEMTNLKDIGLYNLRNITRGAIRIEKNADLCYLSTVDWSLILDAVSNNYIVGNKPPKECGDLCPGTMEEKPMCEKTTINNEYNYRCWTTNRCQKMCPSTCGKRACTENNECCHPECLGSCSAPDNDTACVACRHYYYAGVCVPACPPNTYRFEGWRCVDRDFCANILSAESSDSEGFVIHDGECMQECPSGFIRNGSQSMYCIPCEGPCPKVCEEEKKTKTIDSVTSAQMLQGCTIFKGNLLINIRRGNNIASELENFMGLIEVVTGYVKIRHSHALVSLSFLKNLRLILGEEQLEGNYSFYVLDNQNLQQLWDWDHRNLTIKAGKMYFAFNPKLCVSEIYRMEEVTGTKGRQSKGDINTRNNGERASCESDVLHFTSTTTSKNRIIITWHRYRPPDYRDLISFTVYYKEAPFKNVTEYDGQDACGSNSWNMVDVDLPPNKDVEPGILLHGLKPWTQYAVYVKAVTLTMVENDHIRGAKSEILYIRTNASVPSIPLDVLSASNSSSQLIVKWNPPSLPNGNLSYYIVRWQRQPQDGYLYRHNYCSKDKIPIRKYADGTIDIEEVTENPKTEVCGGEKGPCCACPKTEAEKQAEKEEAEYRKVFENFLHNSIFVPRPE
Insulin-like growth factor 1 receptor (Homo sapiens), sequence (P08069 741-1367 limits assumed): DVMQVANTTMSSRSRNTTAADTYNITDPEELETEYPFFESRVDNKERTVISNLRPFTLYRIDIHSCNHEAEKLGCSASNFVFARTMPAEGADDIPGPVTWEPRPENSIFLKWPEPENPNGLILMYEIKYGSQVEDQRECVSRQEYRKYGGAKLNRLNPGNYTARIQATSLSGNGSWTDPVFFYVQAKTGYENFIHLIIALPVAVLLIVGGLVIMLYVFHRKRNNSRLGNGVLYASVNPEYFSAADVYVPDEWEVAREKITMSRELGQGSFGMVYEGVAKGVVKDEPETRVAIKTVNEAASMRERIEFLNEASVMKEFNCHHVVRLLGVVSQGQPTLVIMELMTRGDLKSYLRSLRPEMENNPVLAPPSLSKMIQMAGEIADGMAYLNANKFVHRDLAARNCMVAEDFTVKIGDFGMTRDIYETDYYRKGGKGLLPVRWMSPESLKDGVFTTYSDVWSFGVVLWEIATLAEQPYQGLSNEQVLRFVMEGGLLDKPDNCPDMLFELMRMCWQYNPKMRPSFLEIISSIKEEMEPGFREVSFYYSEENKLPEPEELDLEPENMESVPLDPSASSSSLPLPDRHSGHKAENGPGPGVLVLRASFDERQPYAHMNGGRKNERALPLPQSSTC

Activity [1]: 96%
Activity [2]: 86%
Activity [3]: 99%
Cmax [4]: 11400 ng/mL
IC50 (THP-1): 53 µM
Activity [5]: 95%
Activity [6]: 102%
Activity [7]: 93%
Activity [8]: 97%
Activity [9]: 99%
Activity [10]: 97%
Activity [11]: 178%
Activity [12]: 93%
Activity [13]: 93%
Activity [14]: 117%
Activity [15]: 93%
Activity [16]: 91%
Activity [17]: 98%
Activity [18]: 93%
Activity [19]: 104%
Activity [20]: 89%
Activity [21]: 84%
IC50 [22]: 20 µM
Activity [23]: 84%
Activity [24]: 97%
Activity [25]: 111%
Activity [26]: 77%
Structure (SMILES): O=C1NC(=O)/C(=C/c2ccc(-c3ccc(F)cc3O)o2)S1
